Like-named read-outs stand apart in the source and are kept apart here. Blank lines part the entries; values can stand above or below the compound they belong to.
Legend:
MaMTH stable bait cells = test: Reporter cell viability; type: cell-based
How it was run: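 MaMTH stable bait cells seeded at 10,000 cells/well in 96-well plates. Next day treated across a dose range of test compound, with 0.5 μg/mL tetracycline to induce bait expression. Viability measured by CellTiter-Glo luminescence after 72 h of drug exposure.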

[1] = tested on: PC9 EGFR ex19del/T790M/C797S cells; test: Western analysis of EGFR activation and downstream signalling; type: cell-based; conditions: for EGFR activation and signalling through ERK and AKT: 20 µM; for EGFR activation and signalling through ERK and AKT / EGFR phosphorylation/activation / phosphorylation of downstream signalling partners: 2 hours treatment; for potency towards mutant EGFR relative to EMI1: 10 µM dose; for EGFR phosphorylation/activation: compared with PC9 ex19del cells; for phosphorylation of downstream signalling partners: triple mutant cells
[2] = tested on: PC9 EGFR ex19del/T790M/C797S cells; test: Microtubule imaging; type: cell-based
[3] = tested on: RTK bait (MET, FGFR4, AXL, ALK, EGFR); conditions: for bait expression: EGFR WT and mutant baits
ALK = ALK (Homo sapiens, UniProt Q9UM73); conditions: dose response
EGFR L858R/T790M/C797S [4] = molecular target: T1, EGFR L858R/T790M/C797S (Homo sapiens, UniProt P00533, C797S/L858R/T790M); test: MaMTH-DS assay and screen, EGFR L858R/T790M/C797S bait with Shc1 prey; type: cell-based
AXL = molecular target: T2, AXL (Homo sapiens, UniProt P30530); test: MaMTH-DS assay, AXL bait with Shc1 prey; type: cell-based; conditions: dose response
T2 sequence (P30530 26-894): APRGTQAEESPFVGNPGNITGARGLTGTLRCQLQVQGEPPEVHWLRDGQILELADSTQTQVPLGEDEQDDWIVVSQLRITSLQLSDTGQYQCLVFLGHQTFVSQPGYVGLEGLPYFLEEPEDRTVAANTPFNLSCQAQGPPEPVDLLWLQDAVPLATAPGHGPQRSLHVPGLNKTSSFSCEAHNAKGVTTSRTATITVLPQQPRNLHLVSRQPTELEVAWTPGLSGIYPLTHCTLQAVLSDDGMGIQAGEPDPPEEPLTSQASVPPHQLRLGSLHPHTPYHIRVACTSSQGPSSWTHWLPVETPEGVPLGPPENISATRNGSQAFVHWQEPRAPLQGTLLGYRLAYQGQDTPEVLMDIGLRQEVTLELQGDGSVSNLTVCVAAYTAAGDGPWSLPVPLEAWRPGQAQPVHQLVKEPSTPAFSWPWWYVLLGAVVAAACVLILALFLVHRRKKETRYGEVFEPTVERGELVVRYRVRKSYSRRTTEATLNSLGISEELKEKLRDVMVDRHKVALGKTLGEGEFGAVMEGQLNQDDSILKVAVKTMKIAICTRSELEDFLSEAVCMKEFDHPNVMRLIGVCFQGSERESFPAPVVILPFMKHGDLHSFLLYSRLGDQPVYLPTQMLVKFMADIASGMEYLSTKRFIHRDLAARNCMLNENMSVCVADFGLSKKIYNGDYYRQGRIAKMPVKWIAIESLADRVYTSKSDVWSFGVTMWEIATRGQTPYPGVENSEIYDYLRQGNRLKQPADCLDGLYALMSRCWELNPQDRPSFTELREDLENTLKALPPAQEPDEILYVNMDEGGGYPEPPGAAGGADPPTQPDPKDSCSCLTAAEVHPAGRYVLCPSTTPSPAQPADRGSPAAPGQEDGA

[5] = tested on: PC9 EGFR ex19del/T790M/C797S organoids; test: Organoid viability assay; type: cell-based
[6] = tested on: PC9 EGFR ex19del/T790M/C797S cells; test: Caspase 3 and 7 assay; type: cell-based; conditions: 72 hours of drug treatment
EGFR ex19del/T790M/C797S = EGFR ex19del/T790M/C797S (Homo sapiens, UniProt P00533, C797S/DEL746-750/T790M); test: In vitro kinase assay, recombinant kinase domain; type: biochemical; conditions: 100 µM ATP
EGFR L858R = EGFR L858R (Homo sapiens, UniProt P00533, L858R); test: In vitro kinase assay, recombinant EGFR single mutant; type: biochemical; conditions: compared with triple mutants
wild-type EGFR = wild-type EGFR (Homo sapiens, UniProt P00533); test: In vitro kinase assay, recombinant kinase domain; type: biochemical; conditions: 100 µM ATP
EGFR ex19del = test: In vitro kinase assay, recombinant EGFR single mutant; type: biochemical; conditions: compared with triple mutants
EGFR ex19del/T790M = EGFR ex19del/T790M (Homo sapiens, UniProt P00533, DEL746-750/T790M); test: In vitro kinase assay, recombinant EGFR double mutant; type: biochemical
EGFR L858R/T790M = EGFR L858R/T790M (Homo sapiens, UniProt P00533, L858R/T790M); test: as above; type: biochemical
A549 EGFR WT cells = test: Caspase 3 and 7 assay; type: cell-based; conditions: 72 hours of drug treatment
How it was run: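 A549 cells were plated in 384-well plates at 5,000 cells per well and exposed to test compound for 72 h. Caspase 3 and 7 activity was then read by luminescence using the Caspase-Glo 3/7 reagent.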

EGFR L858R/T790M/C797S [7] = molecular target: T1, EGFR L858R/T790M/C797S; test: In vitro kinase assay, recombinant kinase domain; type: biochemical; conditions: 100 µM ATP
HEK293 EGFR WT cells = test: EGFR localization and endosomal trafficking; type: cell-based; conditions: 1 µM compound, 30 minutes EGF
[8] = tested on: HEK293 EGFR L858R/T790M/C797S cells; test: Cell surface biotinylation assay; type: cell-based; conditions: 5 µM compound, 2 hours
[9] = tested on: HEK293 EGFR L858R/T790M/C797S cells; test: EGFR localization and endosomal trafficking; type: cell-based

Chain of ALK (Q9UM73 19-1620): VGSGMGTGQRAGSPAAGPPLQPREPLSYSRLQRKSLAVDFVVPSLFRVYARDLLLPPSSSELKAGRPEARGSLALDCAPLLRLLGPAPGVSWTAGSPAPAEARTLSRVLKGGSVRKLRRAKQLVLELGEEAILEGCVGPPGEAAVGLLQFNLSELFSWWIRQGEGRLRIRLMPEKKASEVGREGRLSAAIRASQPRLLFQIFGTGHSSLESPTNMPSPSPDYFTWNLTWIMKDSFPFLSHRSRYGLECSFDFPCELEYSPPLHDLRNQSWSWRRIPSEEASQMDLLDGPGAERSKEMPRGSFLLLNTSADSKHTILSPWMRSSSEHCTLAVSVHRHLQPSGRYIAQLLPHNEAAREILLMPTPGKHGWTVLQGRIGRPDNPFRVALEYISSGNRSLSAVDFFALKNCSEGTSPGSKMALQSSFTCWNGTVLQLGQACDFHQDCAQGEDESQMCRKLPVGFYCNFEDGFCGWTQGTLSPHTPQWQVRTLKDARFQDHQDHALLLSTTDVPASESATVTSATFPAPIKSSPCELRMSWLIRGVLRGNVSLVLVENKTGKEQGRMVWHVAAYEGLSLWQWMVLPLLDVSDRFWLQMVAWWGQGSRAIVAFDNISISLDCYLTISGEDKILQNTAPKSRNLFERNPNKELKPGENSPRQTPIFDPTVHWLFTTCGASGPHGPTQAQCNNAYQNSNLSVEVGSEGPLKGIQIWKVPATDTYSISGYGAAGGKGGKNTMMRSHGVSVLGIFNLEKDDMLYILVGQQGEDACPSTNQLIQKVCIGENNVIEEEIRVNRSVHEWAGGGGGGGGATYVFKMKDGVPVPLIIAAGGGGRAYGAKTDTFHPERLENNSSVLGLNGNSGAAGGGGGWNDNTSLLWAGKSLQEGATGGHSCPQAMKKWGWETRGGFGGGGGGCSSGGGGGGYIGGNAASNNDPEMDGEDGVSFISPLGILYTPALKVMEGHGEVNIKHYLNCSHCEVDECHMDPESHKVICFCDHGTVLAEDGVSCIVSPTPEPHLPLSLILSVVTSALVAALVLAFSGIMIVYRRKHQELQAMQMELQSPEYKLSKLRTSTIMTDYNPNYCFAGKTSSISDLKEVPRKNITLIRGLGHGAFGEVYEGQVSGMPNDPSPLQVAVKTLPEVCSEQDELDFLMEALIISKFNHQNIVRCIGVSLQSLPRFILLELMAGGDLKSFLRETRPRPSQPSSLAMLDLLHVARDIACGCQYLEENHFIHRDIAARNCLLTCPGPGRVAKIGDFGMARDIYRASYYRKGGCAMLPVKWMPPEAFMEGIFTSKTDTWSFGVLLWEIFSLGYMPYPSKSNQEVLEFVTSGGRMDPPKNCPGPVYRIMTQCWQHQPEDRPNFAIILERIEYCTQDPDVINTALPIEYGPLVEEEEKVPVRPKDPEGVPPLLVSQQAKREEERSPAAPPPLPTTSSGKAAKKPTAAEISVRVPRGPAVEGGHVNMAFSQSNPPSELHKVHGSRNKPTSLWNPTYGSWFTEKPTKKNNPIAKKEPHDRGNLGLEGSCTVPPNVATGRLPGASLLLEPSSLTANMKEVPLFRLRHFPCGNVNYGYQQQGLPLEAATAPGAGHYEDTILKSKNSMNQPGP

SMILES: C=CC(=O)Nc1cccc(C)c1Nc1ncc2cc(-c3c(Cl)c(OC)cc(OC)c3Cl)ccc2n1 [BLU9931]
reporter cell viability (MaMTH stable bait cells; FGFR4 bait cells): no effect on reporter cell viability

SMILES: COc1cc2c(c(OC)c1OC)-c1ccc(OC)c(=O)cc1[C@@H](NC(C)=O)CC2 [Colchicine]
EGFR activation and signalling through ERK and AKT [1]: not evident

SMILES: CC(=O)O[C@@]12CO[C@@H]1C[C@H](O)[C@@]1(C)C(=O)[C@H](O)C3=C(C)[C@@H](OC(=O)[C@H](O)[C@@H](NC(=O)OC(C)(C)C)c4ccccc4)C[C@@](O)([C@@H](OC(=O)c4ccccc4)[C@H]21)C3(C)C [Docetaxel]
EGFR activation and signalling through ERK and AKT [1]: not evident

SMILES: CCN(CC)c1ccc2cc(-c3nc4cc(C)ccc4o3)c(=O)oc2c1 [EMI48]
interphase microtubules and spindle formation [2]: did not affect interphase microtubules, nor have an effect on spindle formation | potency towards mutant EGFR relative to EMI1 [1]: greater potency towards mutant EGFR than EMI1

SMILES: CCN(CC)c1cc2oc(=O)c(-c3nc4ccccc4o3)cc2cc1C [EMI56]
interphase microtubules and spindle formation [2]: did not affect interphase microtubules, nor have an effect on spindle formation | potency towards mutant EGFR relative to EMI1 [1]: greater potency towards mutant EGFR than EMI1

SMILES: COC(=O)Nc1nc2ccc(C(=O)c3cccs3)cc2[nH]1 [Nocodazole]
EGFR activation and signalling through ERK and AKT [1]: not evident

SMILES: COc1cc(OC)c(/C=C/S(=O)(=O)Cc2ccc(OC)c(NCC(=O)O)c2)c(OC)c1 [Rigosertib]
EGFR activation and signalling through ERK and AKT [1]: not evident

SMILES: COc1cc(N2CCC(N3CCN(C)CC3)CC2)ccc1Nc1ncc(Cl)c(Nc2ccccc2P(C)(C)=O)n1 [brigatinib]
bait expression level ([3]; ALK bait): not altered by compound | reporter cell viability (MaMTH stable bait cells; ALK bait cells): cell viability was unaffected | ALK activity (interaction with Shc1) (ALK): strongly reduced, in a dose-dependent manner

SMILES: CC1(COc2ccc3c(c2)ncn3-c2ccc3cccc(N4CCC(N)CC4)c3n2)COC1 [crenolanib]
interaction of Shc1 with EGFR L858R/T790M/C797S (in words) (EGFR L858R/T790M/C797S [4]): none were found to target the EGFR C797S triple mutant

SMILES: C[C@@H](Oc1cc(-c2cnn(C3CCNCC3)c2)cnc1N)c1c(Cl)ccc(F)c1Cl [crizotinib]
reporter cell viability (MaMTH stable bait cells; MET bait cells): not due to a loss in cell viability

SMILES: C#Cc1cccc(Nc2ncnc3cc(OCCOC)c(OCCOC)cc23)c1 [erlotinib]
bait expression [3]: no effect of TKIs on bait expression | reporter cell viability (MaMTH stable bait cells; EGFR WT and mutant bait cells): not due to a reduction in reporter cell viability | AXL activity (interaction with Shc1) (AXL): not erlotinib control

SMILES: COc1cc2c(Oc3ccc(NC(=O)C4(C(=O)Nc5ccc(F)cc5)CC4)cc3F)ccnc2cc1OCCCN1CCOCC1 [foretinib]
bait expression level ([3]; AXL bait): not altered by compound | reporter cell viability (MaMTH stable bait cells; AXL bait cells): cell viability was unaffected | AXL activity (interaction with Shc1) (AXL): strongly reduced, in a dose-dependent manner

IC50 values, inhibition of kinase domain (in words) (EGFR ex19del/T790M/C797S): low nanomolar range | activity against single mutant (EGFR L858R): less effective | activity against single mutant (EGFR ex19del): less effective | activity against double mutant (EGFR ex19del/T790M): moderate to strong activity | activity against double mutant (EGFR L858R/T790M): moderate to strong activity | IC50 values, inhibition of kinase domain (in words) (EGFR L858R/T790M/C797S [7]): low nanomolar range
SMILES: CCc1nc(C(N)=O)c(Nc2ccc(N3CCC(N4CCN(C)CC4)CC3)c(OC)c2)nc1NC1CCOCC1 [gilteritinib]
organoid viability / growth [5]: potently affected the growth of PC9 triple mutant organoids | caspase 3/7 activity [6]: induced caspase 3 and 7 activity | activity towards triple mutants compared with WT EGFR (wild-type EGFR): significantly more potent activity towards the mutants than WT EGFR | interaction of Shc1 with EGFR L858R/T790M/C797S (in words) (EGFR L858R/T790M/C797S [4]): potent and highly specific inhibitor of the EGFR triple mutant | caspase 3/7 activity (A549 EGFR WT cells): not in A549 epithelial cells carrying EGFR WT | EGFR phosphorylation/activation [1]: reduced EGFR phosphorylation/activation in PC9 ex19del/T790M/C797S triple mutant cells more strongly | phosphorylation of downstream signalling partners [1]: more potently reducing pAKT levels

activity against single mutant (EGFR L858R): less effective | activity against single mutant (EGFR ex19del): less effective | activity against double mutant (EGFR ex19del/T790M): moderate to strong activity | activity against double mutant (EGFR L858R/T790M): moderate to strong activity | interaction of Shc1 with EGFR L858R/T790M/C797S (in words) (EGFR L858R/T790M/C797S [4]): robust, dose-dependent inhibition
SMILES: CO[C@@H]1[C@H](N(C)C(=O)c2ccccc2)C[C@H]2O[C@]1(C)n1c3ccccc3c3c4c(c5c6ccccc6n2c5c31)C(=O)NC4 [midostaurin]
organoid viability / growth [5]: potently affected the growth of PC9 triple mutant organoids | caspase 3/7 activity [6]: induced caspase 3 and 7 activity | activity towards triple mutants compared with WT EGFR (wild-type EGFR): significantly more potent activity towards the mutants than WT EGFR | EGF accumulation in EEA1-positive early endosomes (HEK293 EGFR WT cells): A similar effect was observed for EGFR WT cells but to a lesser degree | overall amount of EGFR pY1068 localized to EEA1-positive endosomes (HEK293 EGFR WT cells): not in EGFR WT | caspase 3/7 activity (A549 EGFR WT cells): not in A549 epithelial cells carrying EGFR WT | surface levels of EGFR [8]: not observed | EGF accumulation in EEA1-positive early endosomes ([9]; 1 µM compound, 30 minutes EGF): significantly reduced EGF accumulation in EEA1-positive early endosomes | overall amount of EGFR pY1068 localized to EEA1-positive endosomes ([9]; 1 µM compound, 30 minutes EGF): significantly reduced the overall amount of EGFR pY1068 localized to EEA1-positive endosomes | average amount of activated EGFR per endosome ([9]; 30 min EGF): reduced the amount of activated EGFR per endosome | number of early endosomes carrying activated EGFR ([9]; 30 min EGF): had no effect on total endosome number | EGFR phosphorylation/activation [1]: reduced EGFR phosphorylation/activation in PC9 ex19del/T790M/C797S triple mutant cells more strongly | phosphorylation of downstream signalling partners [1]: more potently reducing pAKT and pERK levels

SMILES: C=CC(=O)Nc1cc(Nc2nccc(-c3cn(C)c4ccccc34)n2)c(OC)cc1N(C)CCN(C)C [osimertinib]
organoid viability / growth [5]: has no effect | bait expression [3]: no effect of TKIs on bait expression | reporter cell viability (MaMTH stable bait cells; EGFR WT and mutant bait cells): not due to a reduction in reporter cell viability | surface levels of EGFR [8]: not observed | EGF accumulation in EEA1-positive early endosomes ([9]; 1 µM compound, 30 minutes EGF): had no effect

SMILES: CC(C)(C)c1cc(NC(=O)Nc2ccc(-c3cn4c(n3)sc3cc(OCCN5CCOCC5)ccc34)cc2)no1 [quizartinib]
interaction of Shc1 with EGFR L858R/T790M/C797S (in words) (EGFR L858R/T790M/C797S [4]): none were found to target the EGFR C797S triple mutant

Reference: publication PMC8123931 (Nature chemical biology, 2020)
